According to ChEMBL document CHEMBL1156747, “N3-arylmalonamides: a new series of thieno[3,2-b]pyridine based inhibitors of c-Met and VEGFR2 tyrosine kinases” (Bioorg Med Chem Lett, 2009):
Each block holds one compound with its values, some of them ahead of it. Activity calls are given as the source filed them. The calls are words filed in the database; no cut-off is given here.

Experiments:
[1] = target: Platelet-derived growth factor receptor alpha (Homo sapiens) (UniProt P16234); test: Inhibition of PDGFRalpha at 100 nM by radiometric protein kinase assay
Outline: (§1)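 Single-concentration kinase selectivity panel run as radiometric protein kinase assays by an outside screening service; percent inhibition reported.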

[2] = target: T1, Vascular endothelial growth factor receptor 2 (Homo sapiens, UniProt P35968); test: Inhibition of VEGFR2 assessed as inhibition of ERK phosphorylation
T1 sequence (P35968 whole entry): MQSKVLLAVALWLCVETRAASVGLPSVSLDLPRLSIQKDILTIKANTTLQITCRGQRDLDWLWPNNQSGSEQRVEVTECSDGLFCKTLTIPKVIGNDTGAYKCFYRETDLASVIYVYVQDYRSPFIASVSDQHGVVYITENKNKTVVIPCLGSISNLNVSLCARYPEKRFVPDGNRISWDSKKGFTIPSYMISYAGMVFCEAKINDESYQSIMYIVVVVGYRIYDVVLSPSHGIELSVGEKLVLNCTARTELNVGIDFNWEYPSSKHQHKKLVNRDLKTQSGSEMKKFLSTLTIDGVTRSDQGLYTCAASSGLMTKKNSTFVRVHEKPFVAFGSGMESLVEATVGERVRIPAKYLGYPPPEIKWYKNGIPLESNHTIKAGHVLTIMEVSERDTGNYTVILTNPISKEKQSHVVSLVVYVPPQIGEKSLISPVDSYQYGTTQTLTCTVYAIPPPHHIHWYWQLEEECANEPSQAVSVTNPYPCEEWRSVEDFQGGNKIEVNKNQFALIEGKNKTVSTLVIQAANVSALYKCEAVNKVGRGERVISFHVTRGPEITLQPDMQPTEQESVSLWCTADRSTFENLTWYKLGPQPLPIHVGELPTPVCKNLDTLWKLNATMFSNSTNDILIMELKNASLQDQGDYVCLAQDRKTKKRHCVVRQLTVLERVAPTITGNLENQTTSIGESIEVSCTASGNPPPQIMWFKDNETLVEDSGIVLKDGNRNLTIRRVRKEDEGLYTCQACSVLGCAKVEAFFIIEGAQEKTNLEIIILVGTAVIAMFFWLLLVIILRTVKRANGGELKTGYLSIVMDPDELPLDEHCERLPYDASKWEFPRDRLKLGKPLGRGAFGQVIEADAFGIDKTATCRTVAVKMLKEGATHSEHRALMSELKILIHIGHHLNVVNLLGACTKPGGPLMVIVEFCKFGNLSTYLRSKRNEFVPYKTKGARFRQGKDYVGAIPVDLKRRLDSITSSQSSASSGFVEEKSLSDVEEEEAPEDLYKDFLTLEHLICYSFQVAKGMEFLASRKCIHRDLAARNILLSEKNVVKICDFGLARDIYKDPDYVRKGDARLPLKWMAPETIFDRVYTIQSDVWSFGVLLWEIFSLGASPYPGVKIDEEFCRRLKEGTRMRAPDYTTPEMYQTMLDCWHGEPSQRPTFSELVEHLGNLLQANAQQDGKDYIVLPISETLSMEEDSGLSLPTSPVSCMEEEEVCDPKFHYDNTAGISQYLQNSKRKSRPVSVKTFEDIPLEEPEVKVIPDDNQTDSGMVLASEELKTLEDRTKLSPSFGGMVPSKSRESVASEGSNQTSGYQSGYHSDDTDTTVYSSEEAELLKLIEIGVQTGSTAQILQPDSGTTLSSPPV
Outline: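 Cellular assay: ERK phosphorylation was measured after VEGF stimulation.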

[3] = target: Epidermal growth factor receptor (Homo sapiens) (UniProt P00533); test: Inhibition of EGFR at 100 nM by radiometric protein kinase assay; outline: as §1
A549 [4] = test: Antitumor activity against human A549 cells xenografted model assessed as tumor growth inhibition at 40 mg/kg, po qd after 14 days; type: functional; details: A549, 336 h, read-out: TGI
Rattus norvegicus = test: Cmax in rat at 4.28 to 4.98 mg/kg, po; type: ADME, organism-based; set-up: dose 4.28-4.98 mg/kg, route oral; details: in vivo
Outline: (§2)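 Rat pharmacokinetics with intravenous dosing at 2.17–2.86 mg/kg and oral dosing at 4.28–4.98 mg/kg. Oral Cmax and AUC normalised per mg/kg.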

[5] = Volume of distribution at steady state in rat at 2.17 to 2.86 mg/kg, iv and 4.28 to 4.98 mg/kg, po; type: ADME, organism-based; details: in vivo, read-out: Vdss; outline: as §2
[6] = target: Angiopoietin-1 receptor (Homo sapiens) (UniProt Q02763); test: Inhibition of […] at 100 nM by radiometric protein kinase assay; outline: as §1
[7] = Antitumor activity against human U87MG cells xenografted model assessed as tumor growth inhibition at 40 mg/kg, po qd after 10 days; type: functional, U-87MG ATCC; details: U-87 MG, 240 h, read-out: TGI
[8] = Tmax in rat at 4.28 to 4.98 mg/kg, po; type: ADME, organism-based; set-up: dose 4.28-4.98 mg/kg, route oral; details: in vivo; outline: as §2
MKN-45 = test: Antitumor activity against human MKN45 cells xenografted model assessed as tumor growth inhibition at 40 mg/kg, po qd after 12 days; type: functional; details: MKN-45, 288 h, read-out: TGI
[9] = target: Aurora kinase A (Homo sapiens) (UniProt O14965); test: Inhibition of Aurora A at 100 nM by radiometric protein kinase assay; outline: as §1
[10] = target: Mast/stem cell growth factor receptor Kit (Homo sapiens) (UniProt P10721); test: Inhibition of c-Kit at 100 nM by radiometric protein kinase assay; outline: as §1
[11] = target: Vascular endothelial growth factor receptor 3 (Homo sapiens) (UniProt P35916); test: Inhibition of VEGFR3 at 100 nM by radiometric protein kinase assay; outline: as §1
[12] = target: Proto-oncogene tyrosine-protein kinase Src (Homo sapiens) (UniProt P12931); test: Inhibition of c-SRC at 100 nM by radiometric protein kinase assay; outline: as §1
Proto-oncogene tyrosine-protein kinase Src (Homo sapiens), sequence (P12931 2-536 limits assumed): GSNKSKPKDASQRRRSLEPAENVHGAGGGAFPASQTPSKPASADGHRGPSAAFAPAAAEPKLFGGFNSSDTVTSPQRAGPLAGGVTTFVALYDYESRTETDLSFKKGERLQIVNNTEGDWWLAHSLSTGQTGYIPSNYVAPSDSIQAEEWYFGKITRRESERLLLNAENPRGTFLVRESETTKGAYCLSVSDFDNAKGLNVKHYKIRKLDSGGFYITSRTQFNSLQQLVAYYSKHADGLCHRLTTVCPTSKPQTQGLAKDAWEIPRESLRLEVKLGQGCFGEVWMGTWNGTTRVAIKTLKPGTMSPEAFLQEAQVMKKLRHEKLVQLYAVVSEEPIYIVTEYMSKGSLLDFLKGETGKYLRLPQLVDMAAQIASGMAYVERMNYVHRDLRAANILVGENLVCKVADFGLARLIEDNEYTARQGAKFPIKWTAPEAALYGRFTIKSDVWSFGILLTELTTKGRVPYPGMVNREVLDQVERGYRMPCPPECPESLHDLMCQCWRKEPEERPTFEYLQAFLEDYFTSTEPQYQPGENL

HUVEC [13] = test: Antiproliferative activity against HUVEC cells assessed as inhibition of […] proliferation; type: functional, cell-based; details: Homo sapiens
[14] = target: T2, Hepatocyte growth factor receptor (Homo sapiens, UniProt P08581); test: Inhibition of TPR-met autophosphorylation expressed in HEK293T cells after 150 mins by ELISA; type: cell-based; details: hek-293t
Outline: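 293T clone stably expressing activated TPR-Met under a CMV promoter, exposed to compound dilutions for 150 min. Autophosphorylation measured in lysates by ELISA with anti-phosphotyrosine (4G10), HRP reporter antibody and chemiluminescent read-out. IC50 from 4-parameter fit of triplicate means.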
Target sequence in this assay (P08581 25-1390 limits assumed): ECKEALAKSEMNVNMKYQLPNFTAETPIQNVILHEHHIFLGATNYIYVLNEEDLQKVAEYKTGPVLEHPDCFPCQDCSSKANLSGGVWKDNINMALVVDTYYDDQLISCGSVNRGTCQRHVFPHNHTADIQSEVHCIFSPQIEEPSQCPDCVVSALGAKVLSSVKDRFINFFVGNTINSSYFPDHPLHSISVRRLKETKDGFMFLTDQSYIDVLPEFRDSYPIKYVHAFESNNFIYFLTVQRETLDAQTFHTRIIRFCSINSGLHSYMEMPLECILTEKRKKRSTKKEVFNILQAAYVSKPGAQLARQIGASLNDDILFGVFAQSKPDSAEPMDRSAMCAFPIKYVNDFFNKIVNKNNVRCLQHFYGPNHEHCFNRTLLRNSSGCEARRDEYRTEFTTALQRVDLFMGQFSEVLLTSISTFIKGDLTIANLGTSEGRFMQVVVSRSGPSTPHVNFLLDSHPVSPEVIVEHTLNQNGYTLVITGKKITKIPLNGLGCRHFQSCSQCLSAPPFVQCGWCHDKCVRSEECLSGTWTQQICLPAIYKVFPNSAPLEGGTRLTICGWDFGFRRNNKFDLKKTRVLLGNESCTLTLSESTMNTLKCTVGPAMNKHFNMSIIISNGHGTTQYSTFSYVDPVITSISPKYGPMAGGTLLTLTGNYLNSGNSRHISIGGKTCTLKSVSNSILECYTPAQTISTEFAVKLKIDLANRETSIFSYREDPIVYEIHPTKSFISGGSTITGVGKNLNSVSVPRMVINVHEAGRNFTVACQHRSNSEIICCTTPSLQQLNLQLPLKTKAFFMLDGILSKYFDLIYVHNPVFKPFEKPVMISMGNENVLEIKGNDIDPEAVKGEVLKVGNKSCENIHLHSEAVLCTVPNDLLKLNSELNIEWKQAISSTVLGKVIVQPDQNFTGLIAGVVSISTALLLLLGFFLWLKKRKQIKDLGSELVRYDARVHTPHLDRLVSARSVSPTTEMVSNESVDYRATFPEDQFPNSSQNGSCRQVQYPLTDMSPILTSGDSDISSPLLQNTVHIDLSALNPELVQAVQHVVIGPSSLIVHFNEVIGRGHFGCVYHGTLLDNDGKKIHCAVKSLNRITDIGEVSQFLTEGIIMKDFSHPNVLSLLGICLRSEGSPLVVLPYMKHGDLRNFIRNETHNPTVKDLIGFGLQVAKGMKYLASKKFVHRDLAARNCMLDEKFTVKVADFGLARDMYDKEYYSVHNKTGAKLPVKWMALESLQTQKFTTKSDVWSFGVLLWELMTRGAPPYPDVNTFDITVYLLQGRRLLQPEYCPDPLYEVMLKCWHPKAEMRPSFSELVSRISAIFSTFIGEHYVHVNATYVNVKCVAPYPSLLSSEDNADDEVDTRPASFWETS

[15] = target: Inhibitor of nuclear factor kappa-B kinase subunit beta (Homo sapiens) (UniProt O14920); test: Inhibition of IKK-beta at 100 nM by radiometric protein kinase assay; outline: as §1
[16] = target: Cyclin-dependent kinase 2/cyclin E (Homo sapiens) (UniProt P24864+P24941+O96020); test: Inhibition of CDK2/Cyclin E at 100 nM by radiometric protein kinase assay; type: protein-complex assay; outline: as §1
HUVEC [17] = test: Antiangiogenic activity in HUVEC cells assessed as inhibition of VEGF-induced tubule growth at 100 nM; type: functional, cell-based; details: Homo sapiens
A549 [18] = test: Inhibition of HGF-induced cell migration in human A549 cells by wound healing assay; type: functional, cell-based
[19] = target: Receptor-type tyrosine-protein kinase FLT3 (Homo sapiens) (UniProt P36888); test: Inhibition of Flt3 at 100 nM by radiometric protein kinase assay; outline: as §1
DU-145 = test: Inhibition of HGF-induced scattering in human DU145 cells; type: functional, cell-based
[20] = Clearance in rat at 2.17 to 2.86 mg/kg, iv and 4.28 to 4.98 mg/kg, po; type: ADME, organism-based; details: in vivo; outline: as §2
[21] = Half life in rat at 2.17 to 2.86 mg/kg, iv; type: ADME, organism-based; set-up: dose 2.17-2.86 mg/kg, route intravenous; details: in vivo; outline: as §2
[22] = target: RAC-alpha serine/threonine-protein kinase (Homo sapiens) (UniProt P31749); test: Inhibition of PKBalpha at 100 nM by radiometric protein kinase assay; outline: as §1
[23] = target: Ephrin type-B receptor 4 (Homo sapiens) (UniProt P54760); test: Inhibition of EphB4 at 100 nM by radiometric protein kinase assay; outline: as §1
HUVEC [24] = test: Antiangiogenic activity in HUVEC cells assessed as inhibition of VEGF-induced tubule growth; type: functional, cell-based; details: Homo sapiens
[25] = target: T2, Hepatocyte growth factor receptor; test: Inhibition of GST-fused recombinant C-met expressed in baculovirus infected high five cells after 30 mins by DELFIA assay
Outline: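 GST-fused catalytic domains from baculovirus-infected cells, High Five for c-Met (MOI 1) and Sf9 for VEGFR2 (MOI 0.1). DELFIA on immobilized poly(Glu4,Tyr). Enzyme 25 nM (c-Met) or 5 nM (VEGFR2), pre-incubated 4 min on ice with inhibitor and Mg-ATP. Reaction at 30 °C, 30 min (c-Met) or 10 min (VEGFR2), stopped with EDTA. Europium anti-phosphotyrosine read by time-resolved fluorescence. Seven concentrations in triplicate; IC50 from four-parameter fit.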
Target sequence in this assay (P08581 whole entry): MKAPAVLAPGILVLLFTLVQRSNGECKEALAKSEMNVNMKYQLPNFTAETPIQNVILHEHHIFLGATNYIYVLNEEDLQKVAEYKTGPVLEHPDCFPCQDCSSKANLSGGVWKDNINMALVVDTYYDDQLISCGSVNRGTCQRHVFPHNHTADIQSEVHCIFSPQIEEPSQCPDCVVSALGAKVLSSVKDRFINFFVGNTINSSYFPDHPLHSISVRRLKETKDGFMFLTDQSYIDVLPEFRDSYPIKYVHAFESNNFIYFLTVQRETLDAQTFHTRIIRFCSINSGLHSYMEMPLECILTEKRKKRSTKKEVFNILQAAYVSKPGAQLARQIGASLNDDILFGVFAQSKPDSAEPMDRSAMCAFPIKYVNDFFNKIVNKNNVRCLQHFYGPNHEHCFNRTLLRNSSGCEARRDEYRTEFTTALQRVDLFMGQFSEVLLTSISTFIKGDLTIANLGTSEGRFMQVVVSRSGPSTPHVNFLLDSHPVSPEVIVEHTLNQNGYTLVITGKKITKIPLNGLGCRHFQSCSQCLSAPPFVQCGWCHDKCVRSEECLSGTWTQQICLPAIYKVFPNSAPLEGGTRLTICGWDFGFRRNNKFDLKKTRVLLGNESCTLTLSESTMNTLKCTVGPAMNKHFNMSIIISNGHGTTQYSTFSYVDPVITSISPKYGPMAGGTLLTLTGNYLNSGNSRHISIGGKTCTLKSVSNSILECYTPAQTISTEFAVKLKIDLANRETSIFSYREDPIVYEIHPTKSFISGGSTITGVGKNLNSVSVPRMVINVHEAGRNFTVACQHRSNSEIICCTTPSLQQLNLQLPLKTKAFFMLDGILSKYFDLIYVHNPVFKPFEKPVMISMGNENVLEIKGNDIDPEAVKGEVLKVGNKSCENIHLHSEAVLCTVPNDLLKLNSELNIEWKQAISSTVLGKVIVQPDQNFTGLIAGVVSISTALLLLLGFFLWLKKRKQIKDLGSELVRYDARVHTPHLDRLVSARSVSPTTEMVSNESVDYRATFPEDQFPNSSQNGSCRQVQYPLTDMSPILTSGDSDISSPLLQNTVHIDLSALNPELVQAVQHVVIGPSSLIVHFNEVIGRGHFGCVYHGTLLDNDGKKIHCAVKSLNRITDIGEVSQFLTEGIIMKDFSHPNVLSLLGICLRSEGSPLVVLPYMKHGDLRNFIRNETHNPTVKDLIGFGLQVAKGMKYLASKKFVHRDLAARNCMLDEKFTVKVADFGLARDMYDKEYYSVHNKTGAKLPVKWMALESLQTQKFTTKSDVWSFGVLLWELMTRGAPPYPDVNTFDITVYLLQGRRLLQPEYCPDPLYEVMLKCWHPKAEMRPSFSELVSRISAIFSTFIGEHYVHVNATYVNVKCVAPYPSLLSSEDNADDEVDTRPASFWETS

[26] = Oral bioavailability in rat at 4.28 to 4.98 mg/kg; type: ADME, organism-based; details: in vivo; outline: as §2
[27] = target: Glycogen synthase kinase-3 beta (Homo sapiens) (UniProt P49841); test: Inhibition of GSK3-beta at 100 nM by radiometric protein kinase assay; outline: as §1
Glycogen synthase kinase-3 beta (Homo sapiens), sequence (P49841 whole entry, looked up): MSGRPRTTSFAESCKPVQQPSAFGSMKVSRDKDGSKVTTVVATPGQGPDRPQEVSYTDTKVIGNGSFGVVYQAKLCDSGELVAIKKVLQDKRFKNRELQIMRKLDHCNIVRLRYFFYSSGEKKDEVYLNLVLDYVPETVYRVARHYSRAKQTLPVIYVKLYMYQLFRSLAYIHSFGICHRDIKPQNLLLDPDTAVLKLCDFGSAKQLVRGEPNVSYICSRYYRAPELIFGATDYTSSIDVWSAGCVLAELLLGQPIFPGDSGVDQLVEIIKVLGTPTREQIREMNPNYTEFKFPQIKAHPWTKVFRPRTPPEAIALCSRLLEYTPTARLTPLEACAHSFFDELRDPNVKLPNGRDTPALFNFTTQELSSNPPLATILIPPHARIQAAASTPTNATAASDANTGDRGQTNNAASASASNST

[28] = target: Vascular endothelial growth factor receptor 1 (Homo sapiens) (UniProt P17948); test: Inhibition of VEGFR1 at 100 nM by radiometric protein kinase assay; outline: as §1
[29] = target: T1, Vascular endothelial growth factor receptor 2; test: Inhibition of GST-fused recombinant VEGFR2 expressed in baculovirus infected Sf9 cells after 30 mins by DELFIA assay

inhibition [1]: 99%
IC50 [2]: 0.001 µM
inhibition [3]: < 5%
Cmax normalised (Rattus norvegicus): 0.1 µM/mg/kg
Vd [5]: 2.2 L/kg
inhibition [6]: 100%
Tmax [8]: 2 h
inhibition [9]: 96%
inhibition [10]: 99%
inhibition [11]: 97%
inhibition [12]: 93%
IC50 [14]: 0.004 µM
inhibition [15]: < 5%
inhibition [16]: < 5%
IC50 (A549 [18]): 0.22 µM
inhibition [19]: 100%
IC50 (DU-145): 0.04 µM
clearance [20]: 16.5 mL/min/kg
half-life [21]: 3.1 h
inhibition [22]: < 5%
inhibition [23]: 95%
IC50 [25]: 0.024 µM
bioavailability [26]: 33%
inhibition [27]: < 5%
inhibition [28]: 98%
Compound: CCn1cnc(-c2cc3nccc(Oc4ccc(NC(=O)C5(C(=O)Nc6ccccc6)CC5)cc4F)c3s2)c1
inhibition in vivo at 40 mg/kg (A549 [4]): 54%
inhibition in vivo at 40 mg/kg [7]: 70%
inhibition in vivo at 40 mg/kg (MKN-45): 101%
IC50 (HUVEC [13]): 0.0003 µM
Activity (HUVEC [17]): Active
IC50 (HUVEC [24]): < 0.003 µM

IC50 [25]: 0.024 µM
Compound: CCn1cnc(-c2cc3nccc(Oc4ccc(NC(=O)CC(=O)Nc5ccc(F)cc5)cc4F)c3s2)c1

IC50 [14]: 2 µM
Compound: O=C(CC(=O)Nc1ccc(Oc2ccnc3cc(C(=O)N4CCCC4)sc23)c(F)c1)Nc1ccccc1

IC50 [14]: 0.15 µM
IC50 [25]: 0.091 µM
Compound: CCn1cnc(-c2cc3nccc(Oc4ccc(NC(=O)CC(=O)Nc5ccccc5C(F)(F)F)cc4F)c3s2)c1

IC50 [14]: > 5 µM
IC50 [25]: 0.036 µM
Compound: O=C(O)Cn1cnc(C(=O)c2cc3nccc(Oc4ccc(NC(=O)CC(=O)Nc5ccccc5)cc4F)c3s2)c1

IC50 [14]: 0.19 µM
IC50 [25]: 0.02 µM
Compound: CN(C)CCn1cnc(C(=O)c2cc3nccc(Oc4ccc(NC(=O)CC(=O)Nc5ccccc5)cc4F)c3s2)c1

IC50 [14]: 0.59 µM
IC50 [29]: 0.01 µM
IC50 [25]: 0.052 µM
Compound: CCn1cnc(-c2cc3nccc(Oc4ccc(NC(=O)CC(=O)NC5CCCCC5)cc4F)c3s2)c1

Cmax normalised (Rattus norvegicus): 0.29 µM/mg/kg
Vd [5]: 0.33 L/kg
Tmax [8]: 0.5 h
IC50 [14]: 0.031 µM
clearance [20]: 8.67 mL/min/kg
half-life [21]: 0.91 h
IC50 [25]: 0.033 µM
bioavailability [26]: 60%
Compound: CCn1cnc(-c2cc3nccc(Oc4ccc(NC(=O)CC(=O)N(C)c5ccccc5)cc4F)c3s2)c1

IC50 [14]: 0.04 µM
IC50 [25]: 0.036 µM
Compound: Cn1ccnc1C(=O)c1cc2nccc(Oc3ccc(NC(=O)CC(=O)Nc4ccccc4)cc3F)c2s1

IC50 [14]: 0.035 µM
IC50 [25]: 0.032 µM
Compound: CCn1cnc(-c2cc3nccc(Oc4ccc(NC(=O)CC(=O)Nc5ccccc5F)cc4F)c3s2)c1

IC50 [14]: 0.87 µM
IC50 [29]: 0.01 µM
IC50 [25]: 0.052 µM
Compound: CCn1cnc(-c2cc3nccc(Oc4ccc(NC(=O)CC(=O)Nc5cccc(F)c5)cc4F)c3s2)c1

IC50 [14]: 0.12 µM
IC50 [25]: 0.038 µM
Compound: CCn1cnc(-c2cc3nccc(Oc4ccc(NC(=O)C5(C(=O)Nc6ccccc6F)CC5)cc4F)c3s2)c1

IC50 [14]: 0.34 µM
IC50 [25]: 0.025 µM
Compound: Cn1cnc(C(=O)c2cc3nccc(Oc4ccc(NC(=O)CC(=O)Nc5ccccc5)cc4F)c3s2)c1

IC50 [14]: 0.6 µM
IC50 [25]: 0.026 µM
Compound: CCn1cnc(-c2cc3nccc(Oc4ccc(NC(=O)CC(=O)Nc5ccccc5O)cc4F)c3s2)c1

IC50 [14]: 0.56 µM
Compound: CN(C)[C@@H]1CCN(C(=O)c2cc3nccc(Oc4ccc(NC(=O)CC(=O)Nc5ccccc5)cc4F)c3s2)C1

IC50 [14]: 0.044 µM
Compound: CCn1cnc(-c2cc3nccc(Oc4ccc(NC(=O)CC(=O)Nc5ccccc5OC)cc4F)c3s2)c1

Cmax normalised (Rattus norvegicus): 0.18 µM/mg/kg
Vd [5]: 0.82 L/kg
Tmax [8]: 5.7 h
IC50 [14]: 0.18 µM
clearance [20]: 5.5 mL/min/kg
half-life [21]: 2.6 h
IC50 [25]: 0.019 µM
bioavailability [26]: 12%
Compound: CCn1cnc(C(=O)c2cc3nccc(Oc4ccc(NC(=O)CC(=O)Nc5ccccc5)cc4F)c3s2)c1
